Source: PubChem (several laboratories)
Hep lipid drop: modulators of hepatic lipid droplet formation; AML12 mouse hepatocytes, oleate lipid droplets, BODIPY imaging; inhibition, % at 6.5 µM; 240,000 tested, 0.4% active; AID 1656;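 active = lipid droplet intensity inhibited by at least 50%, with more than 500 cells counted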
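Assay system: AML12 hepatocytes (mouse); Probe or stimulus: oleic acid at 100 µM to induce lipid droplet formation; Dosing: compound at 6.5 µM only; Schedule: compound with oleate, overnight; Detection: fluorescence imaging, 20x objective, two fields per well; Measure: % inhibition of lipid droplet signal.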
ADAM17 inh: inhibitors of human ADAM17 | inhibition, % at 6.95 µM | AID 720648 | P78536 | recombinant ADAM17, EDANS/DABCYL FRET peptide cleavage | 370,000 tested, 0.83% active;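 active = inhibition above the mean of compounds lying between control limits plus 3 SD, set per campaign, cut at about 8.5% in these data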;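 note: 0% = DMSO-only wells as the low control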
Target sequence (P78536 215-824 limits assumed): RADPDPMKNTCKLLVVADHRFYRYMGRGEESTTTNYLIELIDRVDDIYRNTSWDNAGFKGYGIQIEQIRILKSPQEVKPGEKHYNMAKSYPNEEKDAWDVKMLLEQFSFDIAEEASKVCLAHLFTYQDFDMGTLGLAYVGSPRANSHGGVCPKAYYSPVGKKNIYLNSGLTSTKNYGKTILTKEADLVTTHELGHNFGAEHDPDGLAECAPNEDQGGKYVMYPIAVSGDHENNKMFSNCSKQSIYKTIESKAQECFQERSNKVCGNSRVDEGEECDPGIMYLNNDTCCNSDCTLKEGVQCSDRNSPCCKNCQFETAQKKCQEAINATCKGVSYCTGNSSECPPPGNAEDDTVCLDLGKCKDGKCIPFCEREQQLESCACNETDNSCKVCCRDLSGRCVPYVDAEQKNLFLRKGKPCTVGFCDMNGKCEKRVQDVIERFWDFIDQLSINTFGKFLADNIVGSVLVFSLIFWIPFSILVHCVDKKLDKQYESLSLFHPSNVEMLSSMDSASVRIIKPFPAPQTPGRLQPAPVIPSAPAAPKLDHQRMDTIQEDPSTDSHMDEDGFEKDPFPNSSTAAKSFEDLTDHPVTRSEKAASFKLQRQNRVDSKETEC
ADAM10 inh: ADAM10 inhibition, QFRET primary screen; recombinant ADAM10, EDANS/DABCYL FRET peptide cleavage, 3 h; inhibition, % at 7 µM; 370,000 tested, 0.62% active; AID 720582;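 active = inhibition above a per-campaign cutoff equal to the mean of compounds falling between control-based bounds plus 3 SD, cut at about 20% in these data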;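 note: 0% = DMSO wells while the 100% control is not disclosed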
aDG glyco up: increases alpha dystroglycan glycosylation. activation, % at 10 µM. Pro5-aDG cells, alpha-DG glycosylation AlphaScreen (IIH6); 0% Pro5, 100% B10-LARGE cell signal. 360,000 tested, 0.22% active;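 active = activation of at least 8% versus controls, or a plate z-score of at least 8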;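 note: Pro5 are CHO cells carrying HIG-tagged alpha-DG that lacks glycosylation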
V-ATPase pH: yeast V-ATPase proton transport regulation by pHLuorin | S. cerevisiae, pHLuorin cytosolic pH fluorescence | response, % at 10 µM | 350,000 tested, 0.37% active | AID 504577; in the data active = response mostly above about 7.3%, no sharp cut-off; inactive = mostly below about 5.4%; note: actives read high
MPTP block: permeability transition pore inhibition; isolated mouse mitochondria, Ca2+ swelling absorbance, 30 min; inhibition, % at 10 µM; 360,000 tested, 1.4% active;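 active = inhibition of 50% or more, scaled per plate between neutral and stimulator controls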;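 note: 0% = DMSO wells given calcium and 100% = 1 mM EGTA wells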
MPTP counter: membrane potential counter-screen of mitochondrial pore inhibitors. shares compounds with MPTP block. isolated mitochondria, Rhodamine 123 fluorescence. 5,000 tested, 78% active. inhibition, % at 10 µM. AID 624504; in the data active = inhibition above about 22%;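 note: 0% = DMSO vehicle and 100% = positive control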
MPTP abs DR: dose response confirmation of mitochondrial permeability transition pore inhibitors | shares compounds with MPTP block | isolated mitochondria swelling, absorbance | IC50, µM | 780 tested, 58% active | AID 651561; in the data active = IC50 below about 20 µM
MPTP cs DR: active in counter-screen for permeability transition pore inhibitors; IC50, µM; shares compounds with MPTP block; isolated mitochondria counterscreen, fluorescence read-out; 780 tested, 49% active; in the data active = IC50 below about 80 µM
* marks the source's active call; other numbers are inactive results; i = inactive; . = not tested or not shown. This is a sample that favours compounds with a hit; in the whole collection about 3.1% have one here.

SMILES	Hep lipid drop	ADAM17 inh	ADAM10 inh	aDG glyco up	V-ATPase pH	MPTP block	MPTP counter	others
CCn1c(SCc2ccccc2Cl)nnc1-c1ccccc1OC	.	2	-9	.	.	.	.
COc1cccc(C(C)(O)c2nc(-c3ccc(N(C)C)cc3)cs2)c1 (stereo unspecified)	.	6	17	1	.	99*	91*
Cc1ccc(NC(=O)Nc2ccccc2)cc1[N+](=O)[O-]	6	0	0	0	0	77*	101*
COc1cc(/C=N/NC(=O)c2cc(O)cc(O)c2)ccc1OC(=O)c1ccccc1	1	2	10	0	-3	0	.
Cc1cc(C)cc(-c2c(C(=O)c3ccccc3)[nH]c(N)c2C(=O)NCCc2c[nH]c3ccccc23)c1	.	4	4	.	.	.	.
O[C@H](COc1ccccc1)CN1CCC(C(O)(c2ccccc2)c2ccccc2)CC1	.	5	2	.	.	.	.
CN(C)CCCN(C(=O)CCc1ccccc1)c1nc2ccc(Cl)cc2s1	6	3	7	2	-1	93*	-17
O=C(NCC(c1ccccc1)c1ccccc1)[C@H](Cc1c[nH]c2ccccc12)NC1(C(=O)NC2CCCCC2)CCN(Cc2ccccc2)CC1	.	5	17	.	.	.	.
O=C(Nc1ccc(C(=O)O)cc1)Nc1cccc([N+](=O)[O-])c1	3	-1	0	0	-3	81*	76*
Cn1c(SCc2cccc([N+](=O)[O-])c2)nc2c(c1=O)SCC2	0	-5	-1	1	-1	58*	49*
N/C(=N\C(=O)OCc1ccccc1)N(CC#CC1=CCCCC1)CC1CC1	.	8	14	.	.	.	.
Cc1ccccc1N1CCN(C(=S)c2ccc(-c3cccc([N+](=O)[O-])c3)o2)CC1	-12	0	0	0	0	-1	.
CSCCCNC(=O)c1cn(C(C)c2ccccc2)nn1 (stereo unspecified)	.	-2	-9	.	.	.	.
Cc1ccc(CN(Cc2cc3cccc(C)c3[nH]c2=O)C(=S)NCCCN(C)C)cc1	-2	-4	-1	1	0	65*	-13	MPTP abs DR=12*;MPTP cs DR=>80
Cc1nc2ccc(S(=O)(=O)Nc3cccc(-c4nc5cccnc5s4)c3C)cc2s1	-18	4	-10	0	-7	98*	88*
O=C(Nc1cccc(S(=O)(=O)N2CCCCC2)c1)c1ccccc1NS(=O)(=O)c1ccc(F)cc1	-54	-25	-42	0	2	96*	81*
Cc1snc(S(=O)(=O)/C(C#N)=N/Nc2ccc(C(F)(F)F)cc2)c1C#N	9	0	11	0	4	90*	103*
Cc1ccc(NC(=O)c2cc(-c3cccc(O)c3)on2)cc1C	.	5	1	0	-1	105*	20*
S=C(Nc1ccc(Oc2ccc(NC(=S)NC3CCCCC3)cc2)cc1)NC1CCCCC1	-3	3	11	1	-1	70*	52*
COc1cccc(Nc2nc3ccccc3nc2NS(=O)(=O)c2cccs2)c1	.	-3	-16	0	5	58*	71*
Cc1ccnc(NC(c2ccsc2)c2ccc3ccc(C)nc3c2O)c1 (stereo unspecified)	0	4	6	0	-2	-1	.
Cc1ccc2nc(N(CCN(C)C)C(=O)/C=C/c3cccs3)sc2c1	2	-9	-56	0	6	99*	-17	MPTP abs DR=7.5*;MPTP cs DR=>80
CN(C)S(=O)(=O)c1cccc(NC(=S)N/N=C/c2cc(Br)ccc2O)c1	-4	-3	-18	1	-1	100*	38*
FC(F)(F)c1cccc(NC(=S)Nc2cccc(NC(=S)Nc3cccc(C(F)(F)F)c3)n2)c1	-17	1	4	0	-1	91*	64*
Cc1c(C(=O)N2CCCCC2)oc2ccc(S(=O)(=O)N3CC(C)CC(C)C3)cc12 (stereo unspecified)	.	.	.	4	2	83*	44*
SMILES	Hep lipid drop	ADAM17 inh	ADAM10 inh	aDG glyco up	V-ATPase pH	MPTP block	MPTP counter	others
O=C(Nc1ccc(OC(F)(F)F)cc1)N1CCc2nc(NCc3cccc(Oc4ccccc4)c3)ncc2C1	.	-3	-13	1	.	92*	96*
CC(COc1cccc(Br)c1)CN1CCC(C(O)(c2ccccc2)c2ccccc2)CC1 (stereo unspecified)	.	5	10	.	.	.	.
Cc1ccc([C@@H]2CC(=O)[C@@H]3CN(S(=O)(=O)c4ccc(C)cc4)[C@H](c4cccc5ccccc45)C[C@@H]3N2S(=O)(=O)c2ccc(Cl)cc2)cc1	.	-2	-6	0	1	1	.
CCn1c(COc2ccc(C)cc2)nnc1SCC(=O)c1ccc(-c2ccccc2)cc1	.	2	7	.	.	.	.
N#C/C(=N\Nc1ccc(Cl)cc1)C(=O)c1ccccc1	-17	1	-6	0	-5	96*	83*
COc1ccc(Cl)cc1C(=O)Nc1ccc(NC(=O)c2ccco2)cc1	-4	-89	-258	0	1	1	.
Cc1ccc(Cl)cc1N1CCN(C(=O)c2cc3c(=O)[nH]c4ccccc4c3n2C)CC1	-1	-1	3	4	1	57*	-4	MPTP abs DR=>100;MPTP cs DR=>80
N#Cc1c(NC(=O)CSc2nc(N)cc(=O)[nH]2)sc2c1CCCCCC2	8	-3	-5	0	2	83*	59*
O=C(NCc1ccncc1)C(=O)N/N=C/c1ccc(OCc2ccccc2)cc1	8	-6	-12	1	-1	3	.
COc1ccc(NC(=O)Nc2sc(=S)n(C)c2C)cc1	12	1	2	0	0	6	.
N#Cc1cc(C(=O)c2cc(F)ccc2O)cn(-c2nccs2)c1=O	9	-21	-61	0	0	52*	86*
O[C@@H]1CN(C2CCCCC2)CC[C@H]1N1CCN(CCc2ccccc2)CC1	1	.	.	1	-1	1	.
CC(C)(C)c1ccc(C(=O)NC(=S)NNC(=O)c2cccs2)cc1	-5	-1	-1	1	2	92*	29*
Cc1cc(C)nc(N/N=C/c2ccccc2Cl)n1	0	-1	6	0	12	1	.
Cn1c(=O)c2c(ncn2CC(=O)Nc2cccc(S(=O)(=O)Nc3ccccc3F)c2)n(C)c1=O	-12	-1	7	0	0	-3	.
COc1cccc(-c2nnc(SCc3cc(C)ccc3C)n2Cc2ccco2)c1	.	7	11	.	.	.	.
